Sampled rows, rich in hits. Any-hit rate of the full collection: about 4.1%.
Apaf1 inhib: blocks human Apaf-1 apoptosome activity | reconstituted apoptosome caspase-3 activity, DEVD-Rh110 fluorescence | inhibition, % at 20 µM | O14727 | 0.71% of 330,000 active; active = inhibition of at least 40% at 20 µM
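System: Apoptosome proteins | Medium: Hepes pH 7.5 with detergent and BSA | Also added: Cytochrome c trigger plus (Z-DEVD)2-Rh110 caspase-3 substrate | Incubation: 30 min compound preincubation, 50 min activation, room temperature | Detection: Rhodamine 110 fluorescence at Ex 480/Em 540 nm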
UPR XBP1 act: activators of adaptive arm of unfolded protein response (XBP1) | activation, % at 20 µM | CHO-XBP1 luciferase reporter, IRE1-XBP1 UPR activation, luminescence; percent of tunicamycin response, DMSO as zero | AID 463104 | 0.33% of 330,000 active;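 active = versus positive control, 20 µM dose yields 30% or more activation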
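Test system: CHO-XBP1 luciferase reporter cells | Buffer or medium: Serum-containing F12 medium, 10% FBS | Schedule: 6 h compound exposure at 37 °C, 5% CO2 | Detection: Steady-Glo luciferase glow luminescence, 10 min after reagent addition | Read-out basis: Activation, % of tunicamycin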
UBC13 polyUb: human UBC13 polyubiquitination inhibition; AID 485273; P61088; UBC13 polyubiquitin chain formation, TR-FRET; 0.47% of 330,000 active; inhibition, % at 20 µM; in the data active = inhibition above about 45%, passing the limit was not always enough
Mdm2-MdmX inh: human Mdm2/MdmX binding inhibition. SaOS-2 split-luciferase Mdm2/MdmX complementation, luminescence. inhibition, % at 8 µM. O15151+Q00987. AID 485346. 3% of 330,000 active;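 active = inhibition of at least 50% at 8 µM in the primary screen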
CHOP UPR activ: activators of apoptotic arm of unfolded protein response (CHOP) | AID 449763 | 0.34% of 330,000 active | activation, % at 10 µM | CHO-CHOP luciferase reporter, UPR activation, luminescence; percent of tunicamycin response over DMSO baseline;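 active = at 10 µM dose, activation of 40% or more, normalized to positive control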
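System: CHO-CHOP luciferase reporter cell line | Buffer or medium: F12 medium containing 10% fetal bovine serum | Doses: One dose, 10 µM in 0.5% DMSO | Times: 6 h compound exposure at 37 °C after overnight seeding | Signal: Luciferase luminescence | Read-out: % activation vs tunicamycin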
Mdm2 MdmX conf: human Mdm2/MdmX binding inhibition, confirmed. inhibition, % at 8 µM. shares compounds with Mdm2-MdmX inh. luminescent assay. 55% of 10,000 active; in the data active = inhibition above about 40%
FLuc counter: inhibits full-length luciferase, flagging false Mdm2/MdmX hits. 77% of 6,200 active. SaOS-2 full-length luciferase counterscreen, luminescence. AID 504607. shares compounds with Mdm2-MdmX inh. inhibition, % at 8 µM;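 active = mean inhibition at 8 µM reaching about 37%, which flags the compound as non-specific, limit read from the data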;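 note: p53-null SaOS-2 cells with luciferase driven by a doxycycline-inducible promoter; compound on cells about two nights before reading with doxycycline added after day one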
Each line names hits and unclear results; the compound was inactive in the other large screens (follow-up assays come after a bar, where shown).

COc1ccc(CN(CC(=O)NCc2ccco2)C(=O)CNS(=O)(=O)c2ccc(C)cc2)cc1	none
CCCNc1nc(-c2ccccc2)c(C(=O)OCC)cc1C#N	Mdm2-MdmX inh 63 | Mdm2 MdmX conf 52 | FLuc counter 64
CC(C)n1cnc2c(Nc3cccc(Cl)c3)nc(NCCCO)nc21	Mdm2-MdmX inh 73 | Mdm2 MdmX conf 74 | FLuc counter 72
Cc1cc(/C=C2\SC(=Nc3ccccc3)NC2=O)c(C)n1-c1ccc(S(N)(=O)=O)cc1	Mdm2-MdmX inh 61.5 | Mdm2 MdmX conf 49.5 | FLuc counter 57.1
Cc1ccc(O)c(-c2cc(-c3ccc(F)cc3)no2)c1	none
O=C(Nc1ncc([N+](=O)[O-])s1)c1ccc2c(c1)OCO2	Mdm2-MdmX inh 74.9 | Mdm2 MdmX conf 68.8 | FLuc counter 64.1
CC(C)C[C@H](NC(=O)c1nc[nH]c1C(=O)N[C@@H](CC(C)C)C(=O)OCc1ccccc1)C(=O)OCc1ccccc1	Mdm2-MdmX inh 58 | Mdm2 MdmX conf inactive
CCn1c(NC(=O)Nc2ccccc2OC)nc2ccccc21	none
Cc1ccc(C(C)C)cc1NC(=O)Nc1ccc([N+](=O)[O-])cc1	Mdm2-MdmX inh 89 | Mdm2 MdmX conf 82 | FLuc counter 42
O=Nc1c(O)n(Cc2c(Cl)cccc2Cl)c2ccccc12	Mdm2-MdmX inh 52 | Mdm2 MdmX conf inactive
Cc1sc2ncnc(NCc3ccccc3)c2c1C	Mdm2-MdmX inh 67.4 | Mdm2 MdmX conf inactive
CCCCNc1c(-c2ccc(OC)c(SC(C)CC)c2)nc2ccc(Cl)cn12 (configuration not stated)	none
Cc1ccnc(NC(=O)CN(C)S(=O)(=O)c2cccc3nsnc23)c1	none
CC(C)OC(=O)c1c2nc3ccccc3nc2n2c1[nH]c(=O)c1ccccc12	Mdm2-MdmX inh 59.5 | Mdm2 MdmX conf inactive | FLuc counter 47.8
COc1ccccc1C(=O)Nc1nc(-c2ccc(S(=O)(=O)N3CCOCC3)cc2)cs1	Mdm2-MdmX inh 77.5 | Mdm2 MdmX conf 83.0 | FLuc counter inactive
OCC[C@H]1C[C@@H](O)[C@H](O)[C@]2(OCc3ccccc32)O1	none
CCCNC(=O)/C=C/C(=O)O	none
CCN(CC)CCCCNc1ncc2cc(-c3cc(OC)cc(OC)c3)c(NC(=O)NC(C)(C)C)nc2n1	Mdm2-MdmX inh 94 | Mdm2 MdmX conf 88 | FLuc counter inactive
C=CCN1C(=O)C(CC(=O)Nc2ccc(OCCC)cc2)N(CCCN2CCN(Cc3ccccc3)CC2)C1=S (configuration not stated)	Mdm2-MdmX inh 80 | Mdm2 MdmX conf inactive | FLuc counter 75
COc1ccc(N2CCN(C3CCCN(C(=O)CN4CCCC4=O)C3)CC2)cc1 (configuration not stated)	none
Cc1ccc(N2CC(C(=O)Nc3cccnc3)CC2=O)cc1Cl (configuration not stated)	none
CC1Oc2cc3oc4c(O)c(O)ccc4c(=O)c3c(O)c2C1(C)C (configuration not stated)	none
CSc1nc(C)cc(OCC(=O)N/N=C/c2ccccc2O)n1	Mdm2-MdmX inh 57.9 | Mdm2 MdmX conf 64.3 | FLuc counter 39.3
CCN(CC)S(=O)(=O)c1ccc(N2CCOCC2)c(NC(=S)NC(=O)c2ccco2)c1	none
NC(=O)c1ccsc1NC(=O)COC(=O)c1ccc([N+](=O)[O-])o1	none
Cc1nnc(NC(=O)c2ccc(S(=O)(=O)N3CCc4ccccc4C3)cc2)o1	none
O=C(COc1ccccc1)NC1CCSC1=O (configuration not stated)	none
O=C(/C=C/c1ccc(OCCCF)cc1)Nc1ccnc(-c2ccncc2)n1	Mdm2-MdmX inh 62 | Mdm2 MdmX conf inactive
COc1ccc(Nc2ccc(Nc3ccc(OC)cc3)nn2)cc1	none
CC(C)c1cc(C(C)C)c(S(=O)(=O)N2c3ccccc3[C@@]3(Br)C[C@H]4C(=O)N[C@@H](Cc5ccccc5)C(=O)N4[C@@H]23)c(C(C)C)c1	Mdm2-MdmX inh 59.2 | Mdm2 MdmX conf inactive | FLuc counter 106.1
CCc1ccc(C(C(=O)NC2CCCC2)N(Cc2cccnc2)C(=O)c2csnn2)cc1 (configuration not stated)	none
COc1ccc(/C=C2/SC(=S)N(CCCC(=O)N3CCN(C)CC3)C2=O)cc1	Mdm2-MdmX inh 55 | Mdm2 MdmX conf inactive | FLuc counter inactive
CN(C(=O)OC(C)(C)C)c1ccc(-c2nc3ccccc3s2)cc1	Mdm2-MdmX inh 87.6 | Mdm2 MdmX conf 90.5 | FLuc counter inactive
COc1ccc(C2CC(C)=C(C#N)S(=O)(=O)C2C#N)cc1 (configuration not stated)	none
COc1ccc(CC2SC(N)=NC2=O)cc1 (configuration not stated)	none
O=C(Nc1cccc(NC(=O)c2ccccc2Cl)c1)c1ccc([N+](=O)[O-])o1	Mdm2-MdmX inh 60.6 | Mdm2 MdmX conf 58.0 | FLuc counter 42.4
O=c1oc2c3c4c(cc2c2c1CCC2)OCCN4CCC3	none
C[C@H](CO)N1C[C@H](C)[C@@H](CN(C)Cc2ccc(Cl)c(Cl)c2)Oc2c(NC(=O)C3CC3)cccc2C1=O	none
CCCN1C(=O)c2ccccc2NC1c1ccc(OC)cc1O (configuration not stated)	Mdm2-MdmX inh 63.9 | Mdm2 MdmX conf 54.5 | FLuc counter 72.2
COc1ccc(C(=O)NCC(C)(C)N2CCOCC2)cc1S(=O)(=O)N1CCCC1	none
COc1cccc(C(=O)NN2CCOCC2)c1	none
Cc1ccc(NS(=O)(=O)c2ccc(C(=O)NNC(=O)c3ccccc3O)cc2)cc1	Mdm2-MdmX inh 62.2 | Mdm2 MdmX conf 55.4 | FLuc counter 51.9
Cc1ccc2nc(NC(=O)C3CCN(S(=O)(=O)c4cccc5nsnc45)CC3)sc2c1	Mdm2-MdmX inh 55.0 | Mdm2 MdmX conf inactive
Cn1nc(C(F)(F)F)c(CO)c1Sc1ccc(F)cc1	none
CC(C)C[C@H](NC(=O)c1nc[nH]c1C(=O)NC(c1ccccc1)c1ccccc1)C(=O)OCc1ccccc1	Mdm2-MdmX inh 51 | Mdm2 MdmX conf inactive
CCC(C)NC(=S)Nc1ccc2nc(N3CCN(CC)CC3)cc(C)c2c1 (configuration not stated)	Mdm2-MdmX inh 52 | Mdm2 MdmX conf inactive | FLuc counter 61
CCc1cc(SC#N)cc(C)c1N	none
O=C(NN=Cc1c(O)ccc2ccccc12)c1ccc2c(c1)OCO2	Mdm2-MdmX inh 88 | Mdm2 MdmX conf 89 | FLuc counter 50
Cc1cccc(S(=O)(=O)c2c(N)n(Cc3ccco3)c3nc4ccccc4nc23)c1	none
Cc1ccc(NC(=O)CCSc2nc(C)cc(C)n2)cc1	none
COc1ccc(Nc2nc(Nc3ccc(OC)cc3OC)nc(N3CCN(C)CC3)n2)c(OC)c1	Mdm2-MdmX inh 50.8 | Mdm2 MdmX conf inactive
